# Experimental data: the array DNA melting data of Ke et al. (doi:10.1101/2024.01.08.574731)
# Columns and labels:
# [1] = folding enthalpy; higher = less favourable; fluorescence melt of hairpins on a sequencing array, two-state fit; settings: sodium 0.088 M
# Method in brief: (§1)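 On a sequenced MiSeq flow cell, library hairpins with annealed Cy3 and quencher oligos were imaged for Cy3 fluorescence in 2.5 °C steps up to 60 °C, in 50 mM Na-HEPES pH 8.0, 25 mM NaCl. Normalisation used pre-quench Cy3 and control constructs. Bootstrapped two-state fits gave melting temperature and folding enthalpy, combined by inverse variance across four replicates and with fitted temperatures raised by 9.35 °C to match UV melts.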
# [2] = melting temperature; fluorescence melt of hairpins on a sequencing array, two-state fit, raised by 9.35 °C to match UV melts; settings: sodium 0.088 M
# Method in brief: as §1
Sequence,folding enthalpy [1] [kcal/mol],Tm [2] [°C]
GCAGCTACGAAAGTATGC (((..(((....)))))),-15,36.1
GCTGAACGAAAGTTGAGC (((.(((....))).))),-31.4,48.7
GCTGTGCGAAAGCCAAGC (((..((....))..))),-19.2,46.2
GCCCCGCGAAAGCGACGC ((..(((....)))..)),-10.6,31.3
GCTAGGCGAAAGCTTCGC ((.(.((....)).).)),-13.9,36.2
GTTCACGAAAGTGGTAAC ((((((....)))..))),-12.5,25.6
GCATTAGGAAACTGATGC ((((.((....)).)))),-36.7,45.4
GCGTCATACGC ((((...)))),-20.1,62.7
GATCTATATTAGATC ((((((...)))))),-26.1,40.9
GATCCGGTTCCGGATC ((((((....)))))),-43,62.7
GATCATATCAATGATC ((((((....)))))),-27.9,48.3
GTACGAGCGAAAGCTTAC (((..(((....)))))),-8.2,22.6
GCGAACCCTCGC ((((....)))),-23.2,47
GCATAGGCGAAAGCCTGC (((..(((....)))))),-13.5,49
GCCGCTGGAAACAACGGC ((((.((....)).)))),-37.1,54.3
GATCCCCCAAGGGATC ((((((....)))))),-38.6,61.2
GCGACTCCTCGC ((((....)))),-23.9,48.6
GATCAGTAGTCTGATC ((((((....)))))),-37,50.2
GATCTATCCTAGATC ((((((...)))))),-30.6,41.1
GAATTTGGAAACAAGTTC (((.(((....))).))),-28.8,33.8
GACAATGCGAAAGCAGTC (((..(((....)))))),-14,40.4
GATCGTGGAAACACGATC (((((((....))))))),-41.2,66.3
GATCTGACCACAGATC ((((((....)))))),-36.3,49
GGTCTTGGAAACAGGACC ((((.((....)).)))),-36.3,49.2

Sequence,folding enthalpy [1] [kcal/mol],Tm [2] [°C]
GGTTTTCGAAAGAAACC (((.(((....)))))),-23.1,44.8
GTAACCGGAAACGGTTGC (.(((((....))))).),-31.8,53.1
GATCAGAGGTCTGATC ((((((....)))))),-30.6,49.5
GATCGTTGATACGATC ((((((....)))))),-35.3,54.3
GAATGTGGAAACATGTTC (((..((....))..))),-18.7,31.4
GATCAGTCGACTGATC ((((((....)))))),-53.5,55.5
GCCAGTGCGAAAGCAGGC (((..(((....)))))),-15.7,53.7
GGCCCTGCGAAAGCAGCC (((..(((....)))))),-8.71,36.9
CGCGGACGGCTCCGCG ((((((....)))))),-23.5,68.5
GATCTATCCATAGATC ((((((....)))))),-38.1,46.5
GGGGCAGGAAACTACCCC ((((.((....)).)))),-29.4,49
GATCGTCCTCACGATC ((((((....)))))),-42.9,53.5
GATCAGTGGGCTGATC ((((((....)))))),-48.6,54.4
GAACGCGAAAGCGCGTTC ((((((....)))..))),-25.5,63.1
GTAGAGAAATCTAC (((((....))))),-12.6,35.5
GATGGCCGAAAGGCAATC (((.(((....))).))),-20.9,57.3
GATCAGAATGCTGATC ((((((....)))))),-28.1,47
GATCGTATTGACGATC ((((((....)))))),-22.8,55
GAGGTCGGAAACGGCCTC ((((.((....)).)))),-41.8,62.3
GCGAGAATTCGC ((((....)))),-21.8,55.3
GGCTTCGGAAACGAGGTC (.(.(((....))).).),-26.3,39.3
GATTTAGGAAACTGAATC ((((.((....)).)))),-26.4,33.1
CCCGAGAAATCGGG (((((....))))),-19.6,54.2
GACGGGGGAAACCTCGTC ((((.((....)).)))),-31.7,55.1

Sequence,folding enthalpy [1] [kcal/mol],Tm [2] [°C]
GATTAGGGAAACCTAATC (((((((....))))))),-45.1,50.3
GATCGTGGGAACGATC ((((((....)))))),-38.5,61
GTCTGGCGAAAGCCCGAC (((.(((....))).))),-25.7,52.2
GTCAACGAAAGTTAGGAC ((((((....)))..))),-17.1,31.8
GAAGTTGGAAACGATTTC (((.(.(....).).))),-20.9,36.7
GGCGAACGAAAGTTGCC (((.(((....)))))),-36.5,56.9
GTTTGGGGAAACTCAAGC (.(((.(....).))).),-12.2,27.1
GGCATCCGAAAGGAGCC (((.(((....)))))),-42.6,55.6
GGGATTGGAAACGATCTC (.(((.(....).))).),-15.3,31.4
GCGACCGGAAACAGCCGC (((.(.(....).).))),-21.1,32.5
CGTCGACGGAAACGTACG (((..(((....)))))),-20.2,38.1
GATCATCACTATGATC ((((((....)))))),-31.3,48.6
GTTGGCGGAAACGCTGAC ((..(((....)))..)),-16.8,45
GCACAGGGAAACCTGTGC (((((((....))))))),-38,69.3
GCGTCGGTACGC ((((....)))),-19.3,52.8
GCACCGCGAAAGCTGAGC ((.(.((....)).).)),-14.4,37.5
GATCATCTGATGATC ((((((...)))))),-37.5,46.3
GGTGGCCGAAAGGCTACC (((.(((....))).))),-29.6,67.3
GTCTTTGAAAAAAGAC ((((((....)))))),-31.1,48
GATCCATCCTGGATC ((((((...)))))),-43,52.7
GCATAACGAAAGTTGTGC (((.(((....))).))),-54.7,54.7
GAGCGCGAAAGCGAACTC ((((((....)))..))),-15.2,49
GCTTGTCCGAAAGGAAGC (((..(((....)))))),-17.7,36.1
GTTTTGTCGAAAGACAAC (((..(((....)))))),-12.8,37.5

Sequence,folding enthalpy [1] [kcal/mol],Tm [2] [°C]
GTTATAGGAAACTATAAC (((((((....))))))),-35.5,45.4
GTGCCAGCGAAAGCTCAC (((..(((....)))))),-6.66,52.6
GCACAGCGAAAGCTGAGC ((.((((....)))).)),-17.2,63.4
GATCCATGGCTGGATC ((((((....)))))),-35.8,50.5
GAGGACGAAAGTCTACTC ((((((....)))..))),-12,36.8
GGGATTGGAAACAATCTC (.(((((....))))).),-28.3,45.3
GAGGCCGAAAGGCCACTC ((((((....)))..))),-10.2,60.4
GTTGACGGAAACGCCAAC ((((.((....)).)))),-39.8,49.6
GATCTCTTTTGAGATC ((((((....)))))),-39.2,55
GATCCAAATCTGGATC ((((((....)))))),-33.8,47.4
GATCCAGCCGTGGATC ((((((....)))))),-41.2,52.8
GTAGCCGAAAGGCCTAC ((((((....))).))),-12.5,45
GGGTCCGAAAGGAGACCC ((((((....)))..))),-22,53.1
GCACCCGGAAACGGATGC (((.(((....))).))),-25.5,51.6
GATCCCCTGTGGGATC ((((((....)))))),-33.3,63
GATCCGAGGTCGGATC ((((((....)))))),-38.8,58.3
GTCCGAGGAAACTTGGAC ((((.((....)).)))),-29.9,51
GAGTTGGCGAAAGCCCTC (((..(((....)))))),-11.1,28.7
GTAATCGAAAGATTCTAC ((((((....)))..))),-18.5,28.8
GATCTTTAAAAAGATC ((((((....)))))),-34.8,40.5
GATCAGAACTCTGATC ((((((....)))))),-37.6,48.4
